pIC50: −log10 of the molar value. Activity calls are given as the source filed them. The rule behind the calls is not given here.
How the values were obtained:
[1] = target: T1, DNA (cytosine-5)-methyltransferase 3A (Homo sapiens, UniProt Q9Y6K1); assay: (§1) Inhibition of N-terminal His6-tagged DNMT3A (623 to 908 residues) (unknown origin) expressed in Escherichia coli BL21 (DE3) coexpressing DNMT3L (160 to 386 C-terminal residues) (unknown origin) assessed as reduction in oligonucleosome methylation at 100 uM preincubated for 15 mins followed by addition of [3H]-SAM measured after 4 hrs by liquid scintillation counting method
Summary of the method: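 DNMT3A/3L complex activity measured by radioactive methylation assay. Single-point screen at 100µM per compound, with sinefungin (a SAM competitor) run as the reference inhibitor.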

[2] = target: T1, DNA (cytosine-5)-methyltransferase 3A; assay: as §1, with “methylation” for “methylation at 100 uM”
Summary of the method: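 IC50 determined from a dose-response in the same radioactive methylation assay on DNMT3A/3L. Sinefungin served as the SAM-competitive reference inhibitor.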

[3] = test system: MV4-11; assay: Growth inhibition of human MV4-11 cells at 12.5 to 200 uM measured after 48 hrs by AlamarBlue assay; assay type: functional, cell-based
Summary of the method: (§2)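 AML cells were exposed to 12.5, 25, 50, 100 and 200µM for 48 hours before viability read-out: Kasumi-1, MV4-11 and THP-1.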

[4] = test system: HeLa; assay: Growth inhibition of human HeLa cells at 12.5 to 200 uM measured after 4 days by AlamarBlue assay; assay type: functional, cell-based
[5] = test system: THP-1; assay: Growth inhibition of human THP1 cells at 12.5 to 200 uM measured after 48 hrs by AlamarBlue assay; assay type: functional, cell-based; summary of the method: as §2
[6] = test system: KG-1; assay: Growth inhibition of human KG1 cells at 12.5 to 200 uM measured after 72 hrs by AlamarBlue assay; assay type: functional, cell-based
Summary of the method: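 KG-1 AML cells were treated at 12.5, 25, 50, 100 and 200µM, with viability read after 72 hours of exposure.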

[7] = test system: Kasumi 1; assay: Growth inhibition of human Kasumi-1 cells at 12.5 to 200 uM measured after 48 hrs by AlamarBlue assay; assay type: functional, cell-based; summary of the method: as §2

T1 sequence (Q9Y6K1 whole entry, looked up, the tested form may be a part): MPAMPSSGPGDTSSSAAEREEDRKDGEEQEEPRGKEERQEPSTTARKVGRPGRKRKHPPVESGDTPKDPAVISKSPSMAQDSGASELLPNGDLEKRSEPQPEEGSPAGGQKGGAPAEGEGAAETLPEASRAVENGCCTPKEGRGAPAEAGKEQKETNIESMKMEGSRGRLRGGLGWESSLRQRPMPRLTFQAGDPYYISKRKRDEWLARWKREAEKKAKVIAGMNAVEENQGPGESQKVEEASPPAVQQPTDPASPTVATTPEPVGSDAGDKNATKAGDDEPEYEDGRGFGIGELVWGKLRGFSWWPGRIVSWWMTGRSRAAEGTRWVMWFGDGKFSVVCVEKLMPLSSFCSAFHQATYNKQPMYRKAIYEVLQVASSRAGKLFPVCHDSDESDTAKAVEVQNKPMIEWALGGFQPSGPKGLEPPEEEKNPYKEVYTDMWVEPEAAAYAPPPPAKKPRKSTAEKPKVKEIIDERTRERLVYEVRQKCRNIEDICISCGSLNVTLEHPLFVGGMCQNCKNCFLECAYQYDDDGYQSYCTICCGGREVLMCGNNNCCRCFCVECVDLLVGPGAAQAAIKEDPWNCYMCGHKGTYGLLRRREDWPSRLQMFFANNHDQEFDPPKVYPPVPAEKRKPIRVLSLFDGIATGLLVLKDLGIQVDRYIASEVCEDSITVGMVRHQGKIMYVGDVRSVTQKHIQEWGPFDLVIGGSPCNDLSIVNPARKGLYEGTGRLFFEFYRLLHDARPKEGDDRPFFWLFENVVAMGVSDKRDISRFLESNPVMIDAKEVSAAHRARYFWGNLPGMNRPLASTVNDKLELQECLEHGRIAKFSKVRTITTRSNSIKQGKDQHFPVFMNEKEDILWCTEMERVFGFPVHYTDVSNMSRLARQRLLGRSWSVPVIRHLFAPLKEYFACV

Q: How did the inhibition [1] turn out when `COc1ccccc1N1C(=O)c2ccc(C(=O)Nc3ccccc3O)cc2C1=O` was run?
A: 1%

Q: Which inhibition [1] does the source give for `Cc1cc(O)ccc1NC(=O)c1ccc2c(c1)C(=O)N(Cc1cccnc1)C2=O` here?
A: 11%

Q: How did the inhibition [1] turn out when `CC(C)(C)N1C(=O)c2ccc(C(=O)Nc3ccc(C(=O)O)cc3)cc2C1=O` was run?
A: 11%

Q: Which inhibition [1] does the source give for `Cc1ccc(O)c(NC(=O)c2ccc3c(c2)C(=O)N(Cc2cccnc2)C3=O)c1` here?
A: 6%

Q: How did the inhibition [1] turn out when `CCOc1ccc(NC(=O)c2ccc3c(c2)C(=O)N(c2ccccc2)C3=O)cc1` was run?
A: 19%

Q: With `COCCN1C(=O)c2ccc(C(=O)Nc3ccc(Br)cc3C(=O)O)cc2C1=O` as the compound, how does the inhibition [1] read?
A: -8%

Q: What does the source list for `O=C(O)c1ccc(NC(=O)c2ccc3c(c2)C(=O)N(Cc2ccco2)C3=O)cc1`?
A: pIC50 [2]: 4.19; inhibition [1]: 92%

Q: For `O=C(Nc1ccccc1Cl)c1ccc2c(c1)C(=O)N(Cc1ccco1)C2=O`, which inhibition [1] is on record?
A: 13%

Q: `COc1ccccc1NC(=O)c1ccc2c(c1)C(=O)N(Cc1ccco1)C2=O` was tested. Which inhibition [1] did it give?
A: 3%

Q: How did the “growth inhibition (GI)” value [3] turn out when `CC(c1ccccc1)N1C(=O)c2ccc(C(=O)Nc3ccc(Br)cc3C(=O)O)cc2C1=O` (configuration not stated) was run?
A: Active

Q: What about the “growth inhibition (GI)” value [4] of the same compound?
A: Active

Q: And the “growth inhibition (GI)” value [5]?
A: Active

Q: And the pIC50 [2]?
A: 4.33

Q: And the “growth inhibition (GI)” value [6]?
A: Active

Q: What about the “growth inhibition (GI)” value [7] of the same compound?
A: Active

Q: What about the inhibition [1] of the same compound?
A: Active

Q: Which inhibition [1] does the source give for `COc1ccc(N2C(=O)c3ccc(C(=O)Nc4ccccc4OC)cc3C2=O)cc1` here?
A: 4%

Q: Which “growth inhibition (GI)” value [3] does the source give for `O=C(Nc1ccc(Br)cc1C(=O)O)c1ccc2c(c1)C(=O)N(c1cc(Cl)ccc1C(=O)O)C2=O` here?
A: Active

Q: What about the “growth inhibition (GI)” value [4] of the same compound?
A: Active

Q: And the “growth inhibition (GI)” value [5]?
A: Active

Q: And the pIC50 [2]?
A: 4.39

Q: And the “growth inhibition (GI)” value [6]?
A: Active

Q: And the “growth inhibition (GI)” value [7]?
A: Active

Q: And the inhibition [1]?
A: 67%

Q: For `CCOc1ccccc1N1C(=O)c2ccc(C(=O)Nc3ccc(Br)cc3C(=O)O)cc2C1=O`, which inhibition [1] is on record?
A: 56%

Q: For `Cc1cc(Br)ccc1NC(=O)c1ccc2c(c1)C(=O)N(CC(C)C)C2=O`, which inhibition [1] is on record?
A: 8%

From ChEMBL document CHEMBL3871293, “Discovery of novel DNA methyltransferase 3A inhibitors via structure-based virtual screening and biological assays” (Bioorg Med Chem Lett, 2017)
